Measured values reported in ChEMBL document CHEMBL4130483, “Leishmanicidal and cytotoxic activity of hederagenin-bistriazolyl derivatives” (Eur J Med Chem, 2017).

What was measured:
Leishmania infantum [1] = test: Antiparasitic activity against Leishmania infantum; assay type: functional, organism-based
FaDu = test: Cytotoxicity against human FADU cells assessed as reduction in cell viability incubated fro 96 hrs by SRB assay; assay type: functional, cell-based
Leishmania infantum [2] = test: Antileishmanial activity against Leishmania infantum MHOM/BR/70/BH46 intracellular amastigotes infected in canine DH82 cells assessed as as inhibition of cell growth at 1000 uM incubated for 48 hrs by ELISA method; assay type: functional; settings: MHOM/BR/70/BH46, DH82, 48 h, read-out: GI
A2780 = test: Cytotoxicity against human A2780 cells assessed as reduction in cell viability incubated fro 96 hrs by SRB assay; assay type: functional, cell-based; settings: A2780, 96 h
Outline: (§1)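 Sulforhodamine B photometric assay after 96 h treatment. Monolayers were grown in RPMI 1640 with L-glutamine, 10% heat-inactivated FBS and penicillin/streptomycin at 37 °C in humidified 5% CO2. Cut-off was 30 μM, or 60 μM for the parent. EC50 was averaged from at least three independent experiments, each in four replicates. Betulinic acid was the positive standard.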

A-375 = test: Cytotoxicity against human A375 cells assessed as reduction in cell viability incubated fro 96 hrs by SRB assay; assay type: functional, cell-based; settings: A-375, 96 h; outline: as §1
SW-1736 = test: Cytotoxicity against human SW1736 cells assessed as reduction in cell viability incubated fro 96 hrs by SRB assay; assay type: functional, cell-based; settings: SW-1736, 96 h; outline: as §1
HT-29 = test: Cytotoxicity against human HT-29 cells assessed as reduction in cell viability incubated fro 96 hrs by SRB assay; assay type: functional, cell-based; settings: HT-29, 96 h; outline: as §1

| IC50 (Leishmania infantum [1]) [µM] | Structure (SMILES) | EC50 (FaDu) [µM] | inhibition of growth at 1000 µM (Leishmania infantum [2]) [%] | EC50 (A2780) [µM] | EC50 (A-375) [µM] | EC50 (SW-1736) [µM] | EC50 (HT-29) [µM] |
| --- | --- | --- | --- | --- | --- | --- | --- |
| 2 to 6 | CC1(C)CC[C@]2(C(=O)NCc3cn(Cc4ccccc4[N+](=O)[O-])nn3)CC[C@]3(C)C(=CC[C@@H]4[C@@]5(C)CC[C@H](O)[C@@](C)(CO)[C@@H]5CC[C@]43C)[C@@H]2C1 | – | – | – | – | – | – |
| – | CC1(C)CC[C@]2(C(=O)OCc3cn(CC(=O)c4ccc5ccccc5c4)nn3)CC[C@]3(C)C(=CC[C@@H]4[C@@]5(C)CC[C@H](O)[C@@](C)(COCc6cn(CC(=O)c7ccc8ccccc8c7)nn6)[C@@H]5CC[C@]43C)[C@@H]2C1 | > 30 | 71.5 | > 30 | > 30 | > 30 | > 30 |
| – | CC1(C)CC[C@]2(C(=O)OCc3cn(Cc4cccc([N+](=O)[O-])c4)nn3)CC[C@]3(C)C(=CC[C@@H]4[C@@]5(C)CC[C@H](O)[C@@](C)(COCc6cn(Cc7cccc([N+](=O)[O-])c7)nn6)[C@@H]5CC[C@]43C)[C@@H]2C1 | > 30 | 21.4 | > 30 | > 30 | > 30 | > 30 |
| – | CC1(C)CC[C@]2(C(=O)OCc3cn(Cc4ccccc4Cl)nn3)CC[C@]3(C)C(=CC[C@@H]4[C@@]5(C)CC[C@H](O)[C@@](C)(COCc6cn(Cc7ccccc7Cl)nn6)[C@@H]5CC[C@]43C)[C@@H]2C1 | > 30 | 4.1 | > 30 | > 30 | > 30 | 27 |
| 32 to 34 | CC1(C)CC[C@]2(C(=O)OCc3cn(Cc4ccccc4[N+](=O)[O-])nn3)CC[C@]3(C)C(=CC[C@@H]4[C@@]5(C)CC[C@H](O)[C@@](C)(CO)[C@@H]5CC[C@]43C)[C@@H]2C1 | – | – | – | – | – | – |
| – | CC1(C)CC[C@]2(C(=O)OCc3cn(Cc4ccccc4)nn3)CC[C@]3(C)C(=CC[C@@H]4[C@@]5(C)CC[C@H](O)[C@@](C)(COCc6cn(Cc7ccccc7)nn6)[C@@H]5CC[C@]43C)[C@@H]2C1 | > 30 | 17.7 | > 30 | > 30 | > 30 | > 30 |
| – | CC1(C)CC[C@]2(C(=O)OCc3cn(CC(=O)c4ccccc4)nn3)CC[C@]3(C)C(=CC[C@@H]4[C@@]5(C)CC[C@H](O)[C@@](C)(COCc6cn(CC(=O)c7ccccc7)nn6)[C@@H]5CC[C@]43C)[C@@H]2C1 | > 30 | 0 | > 30 | > 30 | > 30 | > 30 |
| – | CC1(C)CC[C@]2(C(=O)OCc3cn(Cc4ccc(Br)cc4)nn3)CC[C@]3(C)C(=CC[C@@H]4[C@@]5(C)CC[C@H](O)[C@@](C)(COCc6cn(Cc7ccc(Br)cc7)nn6)[C@@H]5CC[C@]43C)[C@@H]2C1 | > 30 | 9.8 | > 30 | > 30 | > 30 | > 30 |
| – | CC1(C)CC[C@]2(C(=O)OCc3cn(Cc4ccccc4Br)nn3)CC[C@]3(C)C(=CC[C@@H]4[C@@]5(C)CC[C@H](O)[C@@](C)(COCc6cn(Cc7ccccc7Br)nn6)[C@@H]5CC[C@]43C)[C@@H]2C1 | > 30 | 53.4 | > 30 | > 30 | > 30 | > 30 |
| – | C=C(C)[C@@H]1CC[C@]2(C(=O)O)CC[C@]3(C)[C@H](CC[C@@H]4[C@@]5(C)CC[C@H](O)C(C)(C)[C@@H]5CC[C@]43C)[C@@H]12 [BETULINIC ACID] | 13.4 | – | – | 12 | 16.4 | – |
| – | CC1(C)CC[C@]2(C(=O)OCc3cn(Cc4ccc(Cl)cc4)nn3)CC[C@]3(C)C(=CC[C@@H]4[C@@]5(C)CC[C@H](O)[C@@](C)(COCc6cn(Cc7ccc(Cl)cc7)nn6)[C@@H]5CC[C@]43C)[C@@H]2C1 | > 30 | 1.6 | > 30 | > 30 | > 30 | > 30 |
| – | CC1(C)CC[C@]2(C(=O)OCc3cn(Cc4cccc(Br)c4)nn3)CC[C@]3(C)C(=CC[C@@H]4[C@@]5(C)CC[C@H](O)[C@@](C)(COCc6cn(Cc7cccc(Br)c7)nn6)[C@@H]5CC[C@]43C)[C@@H]2C1 | > 30 | 7.8 | > 30 | > 30 | > 30 | > 30 |
| – | CC1(C)CC[C@]2(C(=O)OCc3cn(Cc4ccccc4[N+](=O)[O-])nn3)CC[C@]3(C)C(=CC[C@@H]4[C@@]5(C)CC[C@H](O)[C@@](C)(COCc6cn(Cc7ccccc7[N+](=O)[O-])nn6)[C@@H]5CC[C@]43C)[C@@H]2C1 | > 30 | 35 | > 30 | > 30 | > 30 | > 30 |
| – | Cc1cccc(Cn2cc(COC[C@@]3(C)[C@@H]4CC[C@]5(C)[C@H](CC=C6[C@@H]7CC(C)(C)CC[C@]7(C(=O)OCc7cn(Cc8cccc(C)c8)nn7)CC[C@]65C)[C@@]4(C)CC[C@@H]3O)nn2)c1 | > 30 | 31.3 | > 30 | > 30 | > 30 | > 30 |
| 2 to 6 | CC1(C)CC[C@]2(C(=O)NCc3cn(Cc4ccc(Cl)cc4)nn3)CC[C@]3(C)C(=CC[C@@H]4[C@@]5(C)CC[C@H](O)[C@@](C)(CO)[C@@H]5CC[C@]43C)[C@@H]2C1 | – | – | – | – | – | – |
| 11 | CC1(C)CC[C@]2(C(=O)OCc3cn(Cc4ccc(F)cc4F)nn3)CC[C@]3(C)C(=CC[C@@H]4[C@@]5(C)CC[C@H](O)[C@@](C)(CO)[C@@H]5CC[C@]43C)[C@@H]2C1 | – | – | – | – | – | – |
| – | CC1(C)CC[C@]2(C(=O)OCc3cn(Cc4cccc(Cl)c4)nn3)CC[C@]3(C)C(=CC[C@@H]4[C@@]5(C)CC[C@H](O)[C@@](C)(COCc6cn(Cc7cccc(Cl)c7)nn6)[C@@H]5CC[C@]43C)[C@@H]2C1 | > 30 | 41.8 | > 30 | > 30 | > 30 | > 30 |
| – | Cc1ccc(Cn2cc(COC[C@@]3(C)[C@@H]4CC[C@]5(C)[C@H](CC=C6[C@@H]7CC(C)(C)CC[C@]7(C(=O)OCc7cn(Cc8ccc(C)cc8)nn7)CC[C@]65C)[C@@]4(C)CC[C@@H]3O)nn2)cc1 | > 30 | 0 | 29.1 | 26.1 | > 30 | 21.7 |
